Reference: the EternaBench riboswitch data

Tested on: MS2 coat protein
Experiment: apparent Kd, MS2 coat protein; higher = weaker binding; RNA-MaP array; theophylline 2 mM where present
In short: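 Designs were transcribed by stalled E. coli RNA polymerase on Illumina sequencing-chip clusters. They were titrated with SNAP-549-labelled MS2 coat protein from 0.7 or 1.5 nM, doubling to 3 µM, without and then with constant ligand. Buffer: 100 mM Tris-HCl pH 7.5, 80 mM KCl, 4 mM MgCl2, BSA, DTT, yeast tRNA, Tween-20. Green signal was normalised to red-channel RNA signal and control-cluster median Fmax. Apparent Kd is the median of filtered per-cluster binding-curve fits.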

[1] = designed as: OFF switch for theophylline, no ligand
[2] = ligand present: theophylline, designed as: OFF switch for theophylline
[3] = designed as: ON switch for theophylline, no ligand
[4] = ligand present: theophylline, designed as: ON switch for theophylline

| Sequence | apparent Kd [1] [nM] | apparent Kd [2] [nM] | apparent Kd [3] [nM] | apparent Kd [4] [nM] |
| --- | --- | --- | --- | --- |
| UCGCAUUGCUGCGAUACCAGACAUGAGGAUCACCCAUGUACCAAGGUACGAAAAUAACAUGUCCCUUGGCAGCGCAGCAAUGCGU | 12.8 | 322 |  |  |
| UAAAACAUGAGGAUCACCCAUGUAAUUGAUACCAGAGUGAUGAUCCUCCCUUGGCAGCAAAUAACGCAUUGAUUACAAUGCGAAA |  |  | 42.7 | 215 |
| UUUGAAAUAACAGAUACCAGCGUGUUAUAAAACAUGAGGAUCACCCAUGUAGUGAUCAAGCGCCCUUGGCAGCUGGUAUUUUAGG |  |  | 85.4 | 196 |
| AUAAUGGGUAUCGGAUUAUCAUGAUAUGAUACCAGAUACUUAGAUAUCCCUUGGCAGCAUGAGGACAUGAGGAUCACCCAUGUAU | 35 | 61.8 |  |  |
| UCACGAGGCCUGGAUACCAGCGACAUGAGGAUCACCCAUGUAUGAGGAUCAGCCAUGUUAUGCCCUUGGCAGCCACGAAGGUCAU | 14.6 | 94.5 |  |  |
| AUGGCGUUGGUGUAGCUGUGAAAUGGCGAUACCAGCGUGGAAACACGCCCUUGGCAGCGCCAAAACAUGAGGAUCACCCAUGUUA | 20.1 | 96.6 |  |  |
| CGUACAUGAGGAUCACCCAUGUAGAGUGAUACCAGUCUACCUAGUGACCCUUGGCAGCACAUCGAUGGCAUCGGUGAUGCCGUUU |  |  | 87.3 | 83.3 |
| AACCGAGGCUAUCCUCUAAGAAUAUGUGAUACCAGAAUAAUUUUAUUCCCUUGGCAGCAUGACAUGAGGAUCACCCAUGUGUCUU |  |  | 134 | 134 |
| AGACAUGAGGAUCACCCAUGUAGUACGGAUACCAGAUCCAGAUGCGUCCCUUGGCAGCUGUAGUACAGCGUUACAUCGCUCAUAG | 37.9 | 70.7 |  |  |
| UGUAACAUGAGGAUCACCCAUGUGCACGAUACCAGCUUCGAAAGAGGCCCUUGGCAGCGUAUGCGUAAGCUGUAUAAUAUAUAUC |  |  | 11.4 | 13.6 |
| AAACUGGGUGUAAAAUAAAUAAUCACUGAUACCAGACUAUAGUAUGUCCCUUGGCAGCAGAAACAUGAGGAUCACCCAUGUAAUA | 21.7 | 21.3 |  |  |
| ACCAUGUAAUCAGAUACCAGACAUCUUUUAAAUCAUAUUACAUGAGGAUCACCCAUGUUGGUCCCUUGGCAGCUGAAAUAUUUUU |  |  | 205 | 46.4 |
| UGACAUUGCUCAGAUACCAGACAUGAGGAUCACCCAUGUACCAAGAGUACAAAUUAAAAUGUCCCUUGGCAGCUGAGCAAUGUCU | 19.6 | 483 |  |  |
| UGGUACAUGAGGAUCACCCAUGUUCCAGAUACCAGACUCCCGGUGGUCCCUUGGCAGCUGGUGGUACAUGAGGAUCACCCAUGUG | 30.4 | 49.9 |  |  |
| AAUAACAUGAGGAUCACCCAUGUAAAAGAUACCAGAGUGAUGAUCCUCCCUUGGCAGCUUAAAACGCUAUUGAUUACAAUAGCGA |  |  | 54.9 | 119 |
| AUCUCAUAGAGUGAUACCAGACUACAUGAGGAUCACCCAUGUUACAUUUAAAUAUCAUUUGUCCCUUGGCAGCACAUUAAGUACA | 24.3 | 15.2 |  |  |
| UCGCUCGCAGAAAUGCGAGCGAGUUGCGAUACCAGCCCGGAAACGGGCCCUUGGCAGCGCACAUGAGGAUCACCCAUGUCAUGUU | 17.4 | 23.8 |  |  |
| UUUACAUGAGGAUCACCCAUGUGCCAUGAUACCAGACAUGAAAAUGUCCCUUGGCAGCAUGAAAGAUCCACGUCGGAAACGACGG |  |  | 176 | 308 |
| UCGCAUUGCUCAGAUACCAGACAUGAGGAUCACCCAUGUACCAAGGUAACCGAAAGGCAUGUCCCUUGGCAGCUGAGCAAUGCGU | 12.1 | 225 |  |  |
| AUUUUUCUAUCAGAUACCAGACAAUUUUAGACAUGAGGAUCACCCAUGUAUAGGGUGUUCGUCCCUUGGCAGCUGUUAAGUUUAA |  |  | 190 | 205 |
| AUUAAUAGUUGUGAUACCAGACGAACAUGAGGAUCACCCAUGUAACUUUUAGGUGUUGUAGUCCCUUGGCAGCACUAUUUAGUUA |  |  | 42.7 | 35.3 |
| ACAUGAACAUGAGGAUCACCCAUGUAUGAUACCAGAAAAGAAGAGUUCCCUUGGCAGCGUACAACACAUGAGGAUCACCCAUGUG |  |  | 24.1 | 24.3 |
